In brackets after ≈: the same amount, converted by molar mass.
System: Plasmodium falciparum
Test: Antimalarial activity against chloroquine-sensitive Plasmodium falciparum NF54 after 36-40 hrs
Assay type: functional
Summary of the method: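 Rieckmann microassay: NF-54 kept in RPMI-1640 with 25 mM HEPES, 1% D-glucose, 0.23% sodium bicarbonate, 10% heat-inactivated human serum. Ring stage obtained by 5% D-sorbitol synchronization; ~1% parasitemia, 3% haematocrit. Compound 0.25–50 µg/ml, duplicate wells, 37 °C in candle jar. Giemsa smears scored microscopically; MIC taken as lowest concentration blocking full maturation to schizonts.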

MIC	Compound
0.22 µM (≈ 0.125 µg/mL)	COC(=O)[C@H]1Cc2c([nH]c3ccccc23)[C@@H](c2ccc(C(C)C)cc2)N1CCCNc1ccnc2cc(Cl)ccc12
3.58 µM (≈ 2 µg/mL)	COC(=O)[C@@H]1Cc2c([nH]c3ccccc23)[C@H](c2ccc(Cl)cc2)N1CCCNc1ccnc2cc(Cl)ccc12
3.61 µM (≈ 2 µg/mL)	COC(=O)[C@H]1Cc2c([nH]c3ccccc23)[C@@H](c2ccc(OC)cc2)N1CCCNc1ccnc2cc(Cl)ccc12
0.05 µM (≈ 0.0284 µg/mL)	COC(=O)[C@@H]1Cc2c([nH]c3ccccc23)[C@@H](c2ccc(C(C)C)cc2)N1CCCNc1ccnc2cc(Cl)ccc12
18.1 µM (≈ 10 µg/mL)	COC(=O)[C@@H]1Cc2c([nH]c3ccccc23)[C@@H](c2ccc(C(C)C)cc2)N1CCNc1ccnc2cc(Cl)ccc12
3.61 µM (≈ 2 µg/mL)	COC(=O)[C@@H]1Cc2c([nH]c3ccccc23)[C@@H](c2ccc(OC)cc2)N1CCCNc1ccnc2cc(Cl)ccc12
18.1 µM (≈ 10 µg/mL)	COC(=O)[C@H]1Cc2c([nH]c3ccccc23)[C@@H](c2ccc(C(C)C)cc2)N1CCNc1ccnc2cc(Cl)ccc12
0.391 µM (≈ 0.125 µg/mL)	CCN(CC)CCCC(C)Nc1ccnc2cc(Cl)ccc12 (centres undefined) [CHLOROQUINE]
16.6 µM (≈ 10 µg/mL)	COC(=O)[C@H]1Cc2c([nH]c3ccccc23)[C@H](c2ccc(Br)cc2)N1CCCNc1ccnc2cc(Cl)ccc12
3.61 µM (≈ 2 µg/mL)	COC(=O)[C@@H]1Cc2c([nH]c3ccccc23)[C@H](c2ccc(OC)cc2)N1CCCNc1ccnc2cc(Cl)ccc12
17.5 µM (≈ 10 µg/mL)	COC(=O)[C@H]1Cc2c([nH]c3ccccc23)[C@H](c2ccc(SC)cc2)N1CCCNc1ccnc2cc(Cl)ccc12
0.22 µM (≈ 0.125 µg/mL)	COC(=O)[C@@H]1Cc2c([nH]c3ccccc23)[C@H](c2ccc(C(C)C)cc2)N1CCCNc1ccnc2cc(Cl)ccc12
0.22 µM (≈ 0.125 µg/mL)	COC(=O)[C@H]1Cc2c([nH]c3ccccc23)[C@H](c2ccc(C(C)C)cc2)N1CCCNc1ccnc2cc(Cl)ccc12
16.3 µM (≈ 10 µg/mL)	COC(=O)[C@H]1Cc2c([nH]c3ccccc23)[C@H](c2cc(OC)c(OC)c(OC)c2)N1CCCNc1ccnc2cc(Cl)ccc12
0.11 µM (≈ 0.0608 µg/mL)	CCc1ccc([C@@H]2c3[nH]c4ccccc4c3C[C@H](C(=O)OC)N2CCCNc2ccnc3cc(Cl)ccc23)cc1
18.1 µM (≈ 10 µg/mL)	COC(=O)[C@H]1Cc2c([nH]c3ccccc23)[C@H](c2ccc(OC)cc2)N1CCCNc1ccnc2cc(Cl)ccc12
19.1 µM (≈ 10 µg/mL)	COC(=O)[C@H]1Cc2c([nH]c3ccccc23)[C@H](c2ccc(C)cc2)N1CCNc1ccnc2cc(Cl)ccc12
17.5 µM (≈ 10 µg/mL)	COC(=O)[C@@H]1Cc2c([nH]c3ccccc23)[C@H](c2ccc(SC)cc2)N1CCCNc1ccnc2cc(Cl)ccc12
0.06 µM (≈ 0.0323 µg/mL)	COC(=O)[C@@H]1Cc2c([nH]c3ccccc23)[C@@H](c2ccc(C)cc2)N1CCCNc1ccnc2cc(Cl)ccc12
1.79 µM (≈ 1 µg/mL)	COC(=O)[C@H]1Cc2c([nH]c3ccccc23)[C@H](c2ccc(Cl)cc2)N1CCCNc1ccnc2cc(Cl)ccc12
16.3 µM (≈ 10 µg/mL)	COC(=O)[C@@H]1Cc2c([nH]c3ccccc23)[C@H](c2cc(OC)c(OC)c(OC)c2)N1CCCNc1ccnc2cc(Cl)ccc12
18.1 µM (≈ 10 µg/mL)	COC(=O)[C@@H]1Cc2c([nH]c3ccccc23)[C@H](c2ccc(C(C)C)cc2)N1CCNc1ccnc2cc(Cl)ccc12
18.1 µM (≈ 10 µg/mL)	COC(=O)[C@H]1Cc2c([nH]c3ccccc23)[C@H](c2ccc(C(C)C)cc2)N1CCNc1ccnc2cc(Cl)ccc12
0.46 µM (≈ 0.248 µg/mL)	COC(=O)[C@H]1Cc2c([nH]c3ccccc23)[C@H](c2ccc(C)cc2)N1CCCNc1ccnc2cc(Cl)ccc12
